How the values were obtained:
HCT-116 [1] = assay: Growth inhibition of human HCT116 cells at 10 uM after 2 days by MTT assay; format: functional; details: HCT-116, 48 h
CCRF-CEM [2] = assay: Growth inhibition of human CCRF-CEM cells at 10 uM after 2 days by MTT assay; format: functional; details: 48 h
HCT-116 [3] = assay: Growth inhibition of human HCT116 cells after 2 days by MTT assay; format: functional; details: HCT-116, 48 h
Outline: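 HCT116 colorectal carcinoma cells from KCLB/ATCC were grown in RPMI 1640/DMEM with 10% heat-inactivated FBS at 37 °C and 5% CO₂. Cells were seeded at 5 × 10⁴ cells/ml and exposed in duplicate to a range of concentrations for two days. MTT dye was added for up to 4 h at 37 °C, formazan was solubilized overnight at room temperature, and A570 gave GI₅₀.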

CCRF-CEM [4] = assay: Growth inhibition of human CCRF-CEM cells after 2 days by MTT assay; format: functional; details: 48 h
HaCaT = assay: Cytotoxicity against human HaCaT cells

GI50 (HCT-116 [3]) [µM] | GI50 (CCRF-CEM [4]) [µM] | Compound | inhibition at 10 µM (HCT-116 [1]) [%] | inhibition at 10 µM (CCRF-CEM [2]) [%] | IC50 (HaCaT) [µM]
4.37 | 6.41 | COc1cc(OC)cc(-c2cn(-c3ccc(O)c(C(=O)Nc4cccc(C(F)(F)F)c4)c3)nn2)c1 | 62 | 73 | –
– | – | COC(=O)c1cc(-n2cc(-c3ccc(OC)cc3)nn2)ccc1O | 6 | 16 | –
– | – | COC(=O)c1cc(-n2cc(-c3ccccc3OC)nn2)ccc1O | 8 | 6 | –
– | – | COC(=O)c1cc(-n2cc(-c3cccc(O)c3)nn2)ccc1O | 6 | 5 | –
13.6 | 22.9 | COc1ccc(OC)c(-c2cn(-c3ccc(O)c(C(=O)NCCc4ccc(F)cc4)c3)nn2)c1 | 44 | 35 | –
> 100 | 22.8 | O=C(NCCc1ccc(F)cc1)c1cc(-n2cc(-c3cccc(O)c3)nn2)ccc1O | – | 35 | –
12.5 | > 100 | COc1ccc(-c2cn(-c3ccc(O)c(C(=O)NCCc4ccc(F)cc4)c3)nn2)cc1 | 62 | 21 | –
– | – | COc1ccccc1-c1cn(-c2ccc(O)c(C(=O)NCCc3ccc(F)cc3)c2)nn1 | 23 | 11 | –
– | – | O=C(OCCCc1ccccc1)c1cc(-n2cc(-c3cccc(O)c3)nn2)ccc1O | 11 | 9 | –
– | – | COC(=O)c1cc(-n2cc(-c3cc(OC)cc(OC)c3)nn2)ccc1O | 3 | 3 | –
– | – | COc1ccc(OC)c(-c2cn(-c3ccc(O)c(C(=O)O)c3)nn2)c1 | – | 9 | –
– | – | COC(=O)c1cc(-n2cc(-c3cc(OC)ccc3OC)nn2)ccc1O | 6 | 3 | –
> 100 | 13.9 | COC(=O)c1cc(-n2cc(-c3cc(O)ccc3O)nn2)ccc1O | 15 | 52 | –
– | – | O=C(O)c1cc(-n2cc(-c3cccc(O)c3)nn2)ccc1O | 5 | 3 | –
– | – | COc1ccc(-c2cn(-c3ccc(O)c(C(=O)O)c3)nn2)cc1 | 8 | 9 | –
– | – | COc1ccccc1-c1cn(-c2ccc(O)c(C(=O)O)c2)nn1 | 4 | 9 | –
– | – | O=C(NCCc1ccc(F)cc1)c1cc(-n2cc(-c3cc(O)ccc3O)nn2)ccc1O | 18 | 15 | –
– | – | COc1ccc(-c2cn(-c3ccc(O)c(C(=O)Nc4cccc(C(F)(F)F)c4)c3)nn2)cc1 | 9 | 12 | –
– | – | COc1ccc(OC)c(-c2cn(-c3ccc(O)c(C(=O)OCCCc4ccccc4)c3)nn2)c1 | 13 | 5 | –
20.4 | 0.93 | O=C(OCCCc1ccccc1)c1cc(-n2cc(-c3cc(O)ccc3O)nn2)ccc1O | 39 | 81 | –
16.1 | > 100 | COc1cc(OC)cc(-c2cn(-c3ccc(O)c(C(=O)NCCc4ccc(F)cc4)c3)nn2)c1 | 43 | 35 | –
12.9 | > 100 | COc1ccc(OC)c(-c2cn(-c3ccc(O)c(C(=O)Nc4cccc(C(F)(F)F)c4)c3)nn2)c1 | 46 | 15 | –
– | – | O=C(Nc1cccc(C(F)(F)F)c1)c1cc(-n2cc(-c3cccc(O)c3)nn2)ccc1O | 25 | 13 | –
– | – | COc1ccc(-c2cn(-c3ccc(O)c(C(=O)OCCCc4ccccc4)c3)nn2)cc1 | 12 | 5 | –
– | – | COc1ccccc1-c1cn(-c2ccc(O)c(C(=O)OCCCc3ccccc3)c2)nn1 | 7 | 4 | –
– | – | COc1cc(OC)cc(-c2cn(-c3ccc(O)c(C(=O)OCCCc4ccccc4)c3)nn2)c1 | 19 | 8 | –
– | – | COc1cc(OC)cc(-c2cn(-c3ccc(O)c(C(=O)O)c3)nn2)c1 | 2 | 9 | –
7.92 | 10.5 | COc1ccccc1-c1cn(-c2ccc(O)c(C(=O)Nc3cccc(C(F)(F)F)c3)c2)nn1 | 61 | 65 | –
0.4 | 0.02 | COc1cccc2c1C(=O)c1c(O)c3c(c(O)c1C2=O)C[C@@](O)(C(=O)CO)C[C@@H]3O[C@H]1C[C@H](N)[C@H](O)[C@H](C)O1 [DOXORUBICIN] | – | – | –
– | – | O=C(O)c1cc(NCc2cc(O)ccc2O)ccc1O [LAVENDUSTIN C] | – | – | > 100

Source: ChEMBL document CHEMBL1177770, “A rapid synthesis of lavendustin-mimetic small molecules by click fragment assembly” (Bioorg Med Chem Lett, 2010)
